The nature of data set [1]: melting temperature; fluorescence melt of hairpins on a sequencing array, two-state fit, raised by 9.35 °C to match UV melts. The settings on record: sodium 0.088 M. The essentials: (§1)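 On a sequenced MiSeq flow cell, library hairpins with annealed Cy3 and quencher oligos were imaged for Cy3 fluorescence in 2.5 °C steps up to 60 °C, in 50 mM Na-HEPES pH 8.0, 25 mM NaCl. Normalisation used pre-quench Cy3 and control constructs. Bootstrapped two-state fits gave melting temperature and folding enthalpy, combined by inverse variance across four replicates and with fitted temperatures raised by 9.35 °C to match UV melts.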

Data set [2] in a line: folding enthalpy; higher = less favourable; fluorescence melt of hairpins on a sequencing array, two-state fit. The settings on record: sodium 0.088 M. The method, boiled down: as §1

With GATCGTTGGTACGATC ((((((....)))))), in data set [1], the Tm turned out to be 55.2 °C. Besides, the folding enthalpy in data set [2] was -38.4 kcal/mol.
For GGGCCAGGAAACTGGCTC (.(((((....))))).) the same measures were 61 °C and -16.1 kcal/mol.
Taken in the same sequence, the figures for GATCCGTTTACGGATC ((((((....)))))) were 68.1 °C and -39.3 kcal/mol.
For GAGTATGGAAACATGCTC (((.(((....))).))) the same measures were 46.8 °C and -34.1 kcal/mol.
For the sequence GTACGCGGAAACACGTAC (((((.(....).))))), in data set [1], the Tm came out at 47.9 °C. Moreover, the folding enthalpy in data set [2] was -34.1 kcal/mol.
In the case of CGCGGACAACTCCGCG ((((((....)))))), the Tm in data set [1] was determined as 64.9 °C. Besides, the folding enthalpy in data set [2] is -31.9 kcal/mol.
Taken in the same sequence, the figures for GCGCCTGGAAACAAGCGC ((((.((....)).)))) were 52.8 °C and -41.6 kcal/mol.
Taken in the same sequence, the figures for GTCACCGAAAGGTATGAC ((((((....)))..))) were 40.1 °C and -20.2 kcal/mol.
Taken in the same sequence, the figures for GCTCCCGAAAGGGGTAGC ((((((....)))..))) were 48.7 °C and -18.1 kcal/mol.
Turning to GAGTTAGGAAACTAGCTC (((.(((....))).))), the Tm in data set [1] stood at 40.4 °C. Also, the folding enthalpy in data set [2] was -28.9 kcal/mol.
Turning to GCATAGAAATATGC (((((....))))), the Tm in data set [1] came to 43.3 °C. The folding enthalpy in data set [2] was -21.9 kcal/mol.
For GTGTTTCGAAAGAAGCAC (((.(((....))).))) the same measures were 51 °C and -38.1 kcal/mol.
Turning to GGGCCAGCGAAAGCTCCC (((..(((....)))))), the Tm in data set [1] came out at 40.3 °C. For the same sequence, the folding enthalpy in data set [2] was -14.5 kcal/mol.
GTTTCGCGAAAGCGTAAC (((.(((....))).))): in data set [1], the Tm was 48.6 °C. Moreover, the folding enthalpy in data set [2] was -21.9 kcal/mol.
For GATCTTTTGCAAGATC ((((((....)))))) the same measures were 42.8 °C and -34.8 kcal/mol.
For GTGTTCGAAAGAAAGCAC ((((((....)))..))) the same measures were 27.5 °C and -12.8 kcal/mol.
For GTACACGAAAGTGGGTAC ((((((....)))..))) the same measures were 37.4 °C and -14.9 kcal/mol.
As for GGTTGCTCGAAAGAGACC (((..(((....)))))), in data set [1], the Tm amounted to 29.6 °C. Further, the folding enthalpy in data set [2] is -13.4 kcal/mol.
For GAAGCCGCGAAAGCGTTC (((..(((....)))))) the same measures were 26.3 °C and -11 kcal/mol.
Taken in the same sequence, the figures for GCACGAGGAAACTCACGC ((..(((....)))..)) were 31.7 °C and -22.7 kcal/mol.
Regarding GCGTCGCCACGC ((((....)))), the Tm in data set [1] amounted to 53.7 °C. Further, the folding enthalpy in data set [2] was -15.9 kcal/mol.
Taken in the same sequence, the figures for GCTCAGGCGAAAGCCAGC (((..(((....)))))) were 42.8 °C and -12.6 kcal/mol.
On to GATCTTAAATAAGATC ((((((....)))))), for which the Tm in data set [1] turned out to be 38.5 °C. Moreover, in data set [2], the folding enthalpy was -31.9 kcal/mol.
For GGAGATGGAAACATCTCC (((((((....))))))) the same measures were 65 °C and -38 kcal/mol.
Taken in the same sequence, the figures for GATCAGCCAGCTGATC ((((((....)))))) were 56.5 °C and -40.1 kcal/mol.
For GATCTTTACCAAGATC ((((((....)))))) the same measures were 42 °C and -29.9 kcal/mol.
GTGCCCGAAAGGGTCCAC ((((((....)))..))): in data set [1], the Tm is 41 °C. Moreover, the folding enthalpy in data set [2] was -10.3 kcal/mol.
For GTCGGAGGAAACTCCAAC ((.((((....)))).)) the same measures were 35.5 °C and -22.7 kcal/mol.
Taken in the same sequence, the figures for CGGACGGAAACGTACCG ((((((....))).))) were 47.5 °C and -24.2 kcal/mol.
Taken in the same sequence, the figures for GGGAGAACGAAAGTTCCC (((..(((....)))))) were 47.7 °C and -17.1 kcal/mol.
For GATCAATTTATTGATC ((((((....)))))), the Tm in data set [1] amounted to 54.2 °C. Also, the folding enthalpy in data set [2] was -52.4 kcal/mol.
Taken in the same sequence, the figures for GATCATGGATATGATC ((((((....)))))) were 54.1 °C and -37.9 kcal/mol.
For the sequence GCAGGCGAAAGCCATGC ((((((....))).))), in data set [1], the Tm was 61 °C. In addition, the folding enthalpy in data set [2] is -19.9 kcal/mol.
For GTTCGCCGAAAGGCAAAC (((.(((....))).))) the same measures were 46.9 °C and -18.1 kcal/mol.
Taken in the same sequence, the figures for GATCACAGAAGTGATC ((((((....)))))) were 54.4 °C and -37.4 kcal/mol.
For GGAAACCGAAAGGTCTCC (((.(((....))).))) the same measures were 44.8 °C and -27.5 kcal/mol.
Consider GCTTCCGAAAGGACGAGC ((((((....)))..))), for which, in data set [1], the Tm came out at 37.6 °C. Besides, in data set [2], the folding enthalpy is -18.8 kcal/mol.
